Reference: ChEMBL document CHEMBL3868630, “Synthesis, anti-proliferative activity, SAR study, and preliminary in vivo toxicity study of substituted N,N'-bis(arylmethyl)benzimidazolium salts against a panel of non-small cell lung cancer cell lines” (Bioorg Med Chem, 2017)

Experiments:
[1] = Cytotoxicity against human HOP62 cells assessed as cell growth at 10 uM after 48 hrs by SRB assay relative to control; assay type: functional; conditions: HOP-62, 48 h, read-out: Activity
[2] = Aqueous solubility of the compound; assay type: physicochemical
[3] = Cytotoxicity against human HOP92 cells assessed as cell growth at 10 uM after 48 hrs by SRB assay relative to control; assay type: functional; conditions: HOP-92, 48 h, read-out: Activity
[4] = Cytotoxicity against human HCC827 cells assessed as decrease in cell viability after 72 hrs by MTT assay; assay type: functional, cell-based; conditions: HCC827, 72 h
In short: (§1)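 Cells kept in RPMI 1640 with 10% FBS at 37 °C, 5% CO2, passaged every 2-3 days; seeded at 5,000-7,000 cells/well and left 24 h. Compounds dissolved in 1% DMSO, diluted in fresh medium to 1, 4, 16 and 32 µM, added in sextuplicate; 72 h exposure. MTT added for 3-4 h, medium removed, DMSO added for 15 min at 37 °C, OD read at 540 nm.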

[5] = Cytotoxicity against human A549 cells assessed as decrease in cell viability after 72 hrs by MTT assay; assay type: functional, cell-based; conditions: A549, 72 h; in short: as §1
[6] = Cytotoxicity against human NCI-H1975 cells assessed as decrease in cell viability after 72 hrs by MTT assay; assay type: functional, cell-based; conditions: NCI-H1975, 72 h; in short: as §1
[7] = Cytotoxicity against human NCI-H460 cells assessed as decrease in cell viability after 72 hrs by MTT assay; assay type: functional, cell-based; conditions: NCI-H460, 72 h; in short: as §1
[8] = Cytotoxicity against human NCI-H322M cells assessed as cell growth at 10 uM after 48 hrs by SRB assay relative to control; assay type: functional; conditions: read-out: Activity
[9] = Cytotoxicity against human NCI-H23 cells assessed as cell growth at 10 uM after 48 hrs by SRB assay relative to control; assay type: functional; conditions: NCI-H23, 48 h, read-out: Activity
[10] = Cytotoxicity against human A549 cells assessed as cell growth at 10 uM after 48 hrs by SRB assay relative to control; assay type: functional; conditions: A549, 48 h, read-out: Activity
[11] = Cytotoxicity against human NCI-H226 cells assessed as cell growth at 10 uM after 48 hrs by SRB assay relative to control; assay type: functional; conditions: NCI-H226, 48 h, read-out: Activity
[12] = Cytotoxicity against human NCI-H522 cells assessed as cell growth at 10 uM after 48 hrs by SRB assay relative to control; assay type: functional; conditions: NCI-H522, 48 h, read-out: Activity
[13] = Cytotoxicity against human EKVX cells assessed as cell growth at 10 uM after 48 hrs by SRB assay relative to control; assay type: functional; conditions: read-out: Activity
[14] = Cytotoxicity against human NCI-H460 cells assessed as cell growth at 10 uM after 48 hrs by SRB assay relative to control; assay type: functional; conditions: NCI-H460, 48 h, read-out: Activity
[15] = Growth inhibition of human NCI-H23 cells after 48 hrs by SRB assay; assay type: functional; conditions: NCI-H23, 48 h
[16] = Growth inhibition of human A549 cells after 48 hrs by SRB assay; assay type: functional; conditions: A549, 48 h
[17] = Growth inhibition of human NCI-H226 cells after 48 hrs by SRB assay; assay type: functional; conditions: NCI-H226, 48 h
[18] = Growth inhibition of human NCI-H322M cells after 48 hrs by SRB assay; assay type: functional
[19] = Growth inhibition of human HOP92 cells after 48 hrs by SRB assay; assay type: functional; conditions: HOP-92, 48 h
[20] = Growth inhibition of human NCI-H522 cells after 48 hrs by SRB assay; assay type: functional; conditions: NCI-H522, 48 h
[21] = Growth inhibition of human NCI-H460 cells after 48 hrs by SRB assay; assay type: functional; conditions: NCI-H460, 48 h
[22] = Growth inhibition of human EKVX cells after 48 hrs by SRB assay; assay type: functional
[23] = Growth inhibition of human HOP62 cells after 48 hrs by SRB assay; assay type: functional; conditions: HOP-62, 48 h

| SMILES | growth at 10 µM [1] [%] | solubility [2] [µg/mL] | growth at 10 µM [3] [%] | IC50 [4] [nM] | IC50 [5] [nM] | IC50 [6] [nM] | IC50 [7] [nM] | growth at 10 µM [8] [%] | growth at 10 µM [9] [%] | growth at 10 µM [10] [%] | growth at 10 µM [11] [%] | growth at 10 µM [12] [%] | growth at 10 µM [13] [%] | growth at 10 µM [14] [%] | also measured |
| --- | --- | --- | --- | --- | --- | --- | --- | --- | --- | --- | --- | --- | --- | --- | --- |
| S=c1n(Cc2ccc3ccccc3c2)c2ccccc2n1Cc1ccc2ccccc2c1 | 81.9 | < 500 | 83.4 | > 30000 | > 30000 | > 30000 | > 30000 | 92.6 | 93.1 | 87.6 | 73.5 | 88.2 | 93.1 | 69.8 | – |
| CCc1n(Cc2ccc3ccccc3c2)c2ccccc2[n+]1Cc1ccc2ccccc2c1.[Br-] | 81.3 | < 500 | 21.9 | 4000 | 3000 | < 1000 | 3000 | 90.7 | 28.8 | 74.2 | 64.9 | 12.1 | 76.7 | 53.6 | – |
| CCCCc1n(Cc2ccc3ccccc3c2)c2ccccc2[n+]1Cc1ccc2ccccc2c1.[Br-] | -76.8 | < 500 | -70.7 | 2000 | 2000 | < 1000 | 2000 | -82.2 | -83.9 | -72.3 | -72.7 | -77.2 | -84.6 | -81.1 | GI50 [15]: 371 nM; TGI [15]: 1700 nM; GI50 [16]: 1040 nM; TGI [16]: 2420 nM; GI50 [17]: 1080 nM; GI50 [18]: 1220 nM; TGI [18]: 2570 nM; GI50 [19]: 298 nM; TGI [19]: 1350 nM; GI50 [20]: 289 nM; TGI [20]: 1350 nM; GI50 [21]: 436 nM; GI50 [22]: 1170 nM; GI50 [23]: 1050 nM; TGI [23]: 2550 nM |
| Cc1n(Cc2ccc3ccccc3n2)c2ccccc2[n+]1Cc1ccc2ccccc2n1.[Cl-] | 82.7 | 1100 | 52 | 7000 | 9000 | 2000 | 3000 | 94.9 | 75.8 | 87.9 | 89.6 | 56.6 | 102 | 95.8 | – |
| COCCc1n(Cc2ccc3ccccc3c2)c2ccccc2[n+]1Cc1ccc2ccccc2c1.[Br-] | -19.1 | < 500 | -53.1 | 3000 | 3000 | 2000 | 3000 | 5.25 | -24.3 | 4.72 | -7.12 | -54.4 | 4.7 | -65.3 | – |
| COCCOCCOCc1n(Cc2ccc3ccccc3c2)c2ccccc2[n+]1Cc1ccc2ccccc2c1.[Br-] | 17.1 | 700 | -32.1 | 5000 | 5000 | 3000 | 3000 | 40.5 | 5.56 | 33.1 | 17.2 | -16.6 | 47.4 | 10.3 | – |
| O=c1n(Cc2ccc3ccccc3c2)c2ccccc2n1Cc1ccc2ccccc2c1 | 62.8 | < 500 | 79.9 | > 30000 | > 30000 | 19000 | > 30000 | 81.6 | 77.7 | 85.2 | 83.9 | 73.4 | 79.5 | 74.6 | – |
| COC(=O)CCc1n(Cc2ccc3ccccc3c2)c2ccccc2[n+]1Cc1ccc2ccccc2c1.[Br-] | 19 | < 500 | -34.4 | 4000 | 8000 | 2000 | 4000 | 36.6 | -7.39 | 38.3 | 17.7 | -29.4 | 42.1 | 6.29 | – |
| COCCOCCOCc1n(Cc2ccc3ccccc3n2)c2ccccc2[n+]1Cc1ccc2ccccc2n1.[Cl-] | 20.8 | 42200 | -22.1 | 4000 | 9000 | < 1000 | 4000 | 47.4 | 12.8 | 39.4 | 37.9 | -1.7 | 71.6 | 16.5 | – |
| [Br-].c1ccc2cc(Cn3c[n+](Cc4ccc5ccccc5c4)c4ccccc43)ccc2c1 | 3.98 | < 500 | -27.6 | 3000 | 5000 | 3000 | 3000 | 34.6 | -0.74 | 30.9 | 19.6 | -28.8 | 13.9 | -34.2 | GI50 [15]: 1050 nM; TGI [15]: 2510 nM; GI50 [16]: 1870 nM; LC50 [16]: 8010 nM; TGI [16]: 3880 nM; GI50 [17]: 1460 nM; TGI [17]: 3250 nM; GI50 [18]: 1490 nM; TGI [18]: 2890 nM; GI50 [19]: 192 nM; LC50 [19]: 4930 nM; TGI [19]: 1570 nM; GI50 [20]: 1250 nM; TGI [20]: 2820 nM; GI50 [21]: 1350 nM; TGI [21]: 2910 nM; GI50 [22]: 1470 nM; TGI [22]: 2950 nM; GI50 [23]: 1540 nM; TGI [23]: 2980 nM |
| CCCCCCCc1n(Cc2ccc3ccccc3c2)c2ccccc2[n+]1Cc1ccc2ccccc2c1.[Br-] | -70.6 | < 500 | -84.4 | < 1000 | < 1000 | < 1000 | < 1000 | -86 | -76.9 | -77.5 | -70.8 | -81.1 | -73.5 | -73 | – |
| CCCc1n(Cc2ccc3ccccc3c2)c2ccccc2[n+]1Cc1ccc2ccccc2c1.[Br-] | -55.4 | < 500 | -48.1 | < 1000 | 2000 | < 1000 | 2000 | 4.72 | -12.9 | -19.4 | -4.44 | -60.1 | -4.84 | -76.1 | GI50 [15]: 354 nM; TGI [15]: 1600 nM; GI50 [16]: 619 nM; LC50 [16]: 5090 nM; TGI [16]: 2040 nM; GI50 [17]: 373 nM; TGI [17]: 1800 nM; GI50 [18]: 1040 nM; TGI [18]: 2310 nM; GI50 [19]: 192 nM; TGI [19]: 911 nM; GI50 [20]: 300 nM; TGI [20]: 1050 nM; GI50 [21]: 337 nM; TGI [21]: 1360 nM; GI50 [22]: 653 nM; TGI [22]: 2330 nM; GI50 [23]: 537 nM; TGI [23]: 2030 nM |
| OCCCc1n(Cc2ccc3ccccc3n2)c2ccccc2[n+]1Cc1ccc2ccccc2n1.[Cl-] | 87.5 | < 500 | 47.9 | 17000 | 25000 | 7000 | 11000 | 91.7 | 75 | 93.2 | 79.8 | 60 | 97.8 | 91.8 | – |
